Source: paper PMC2947205 (Science (New York, N.Y.), 2009)
Like-named read-outs stand apart in the source and are kept apart here.

Experiments:
[1] = molecular target: T1, sigma-1 receptor (Homo sapiens, UniProt Q99720); test: Competition binding against
[2] = molecular target: T2, sigma-2 receptor (Homo sapiens, UniProt Q5BJF2); test: Sigma-2 receptor binding
[3] = molecular target: T1, sigma-1 receptor; settings: read-out: sigma-1 Kd; cited from earlier work
[4] = molecular target: T2, sigma-2 receptor; settings: read-out: sigma-2 Kd; cited from earlier work
[5] = system: WT mice; test: Open-field assay, WT mice; type: in vivo, mouse
[6] = system: sigma-1 receptor KO mice; test: Open-field assay, sigma-1 receptor KO mice; type: in vivo, mouse; settings: 3 mg/kg, ip, n = 6
[7] = molecular target: T3, sigma-2 receptor (Rattus norvegicus, UniProt Q5U3Y7); test: Protection of [125I]IAF photolabeling of sigma-2 receptor in rat liver membranes; type: binding; settings: for protection of [125I]IAF sigma-2 receptor photolabeling: 1 nM [125I]IAF
T3 sequence (Q5U3Y7 1-176): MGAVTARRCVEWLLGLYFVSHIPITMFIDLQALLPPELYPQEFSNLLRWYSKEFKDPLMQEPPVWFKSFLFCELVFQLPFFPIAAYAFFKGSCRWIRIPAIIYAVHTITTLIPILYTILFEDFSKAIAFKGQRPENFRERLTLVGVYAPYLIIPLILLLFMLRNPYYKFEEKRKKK

[8] = molecular target: T4, sigma-1 receptor (Rattus norvegicus, UniProt Q9R0C9); test: Protection of [125I]-IACoc photolabeling in rat liver membranes; type: binding; settings: for protection against sigma-1 receptor [125I]-IACoc photolabeling (in words): even at these high concentrations (50 and 100 μM); for protection of [125I]-IACoc photolabeling of the 26-kD sigma-1 receptor: 1 nM [125I]-IACoc
T4 sequence (Q9R0C9 whole entry): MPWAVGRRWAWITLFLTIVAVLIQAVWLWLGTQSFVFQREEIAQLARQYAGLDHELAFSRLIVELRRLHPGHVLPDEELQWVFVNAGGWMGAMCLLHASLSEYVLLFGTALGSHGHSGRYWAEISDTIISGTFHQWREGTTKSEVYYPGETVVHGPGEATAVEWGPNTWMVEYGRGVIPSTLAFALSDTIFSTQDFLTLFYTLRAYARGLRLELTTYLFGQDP

[9] = molecular target: T4, sigma-1 receptor; test: Protection of [125I]IAF photolabeling of sigma-1 receptor in rat liver membranes; type: binding; settings: for protection of [125I]IAF photolabeling of the sigma-1 receptor: 1 nM [125I]IAF
[10] = system: WT neonatal cardiac myocytes; test: Patch-clamp INa in WT neonatal cardiac myocytes; type: cell-based; settings: Mus musculus, read-out: inhibition of INa
Outline: (§1)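 Neonatal cardiac myocytes came from wild-type and sigma-1 receptor knock-out mice. INa was evoked by steps from −80 to −10 mV and recorded in the absence of, during and after washout of 100 μM test compound.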

[11] = system: KO myocytes; test: Patch-clamp INa in sigma-1 receptor KO neonatal cardiac myocytes; type: cell-based, mouse; settings: 100 μM, n = 7
Outline: as §1

[12] = system: human cardiac Na+ channel hNav1.5; test: Patch-clamp INa in COS-7 cells transiently transfected with hNav1.5; type: cell-based; settings: 100 μM, n = 3
Outline: (§2)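 Whole-cell INa was recorded in hNav1.5-expressing cells (HEK293; COS-7 transiently transfected). Currents were evoked by steps from −80 to −10 mV before, during and after washout of 100 μM test compound. Inhibition was derived from peak INa, reported as mean ± SEM of n = 3 cells.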

[13] = system: human cardiac Na+ channel hNav1.5; test: Patch-clamp INa in HEK293 cells stably expressing hNav1.5; type: cell-based; settings: 100 μM, steps from −80 to −10 mV, n = 3
Outline: as §2

T2 sequence (Q5BJF2 whole entry, species assumed): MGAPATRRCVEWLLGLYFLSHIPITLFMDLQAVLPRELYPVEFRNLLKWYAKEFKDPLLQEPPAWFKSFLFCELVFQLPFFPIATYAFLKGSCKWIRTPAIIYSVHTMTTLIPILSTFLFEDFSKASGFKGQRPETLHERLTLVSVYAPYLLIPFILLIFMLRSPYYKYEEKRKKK
T1 sequence (Q99720 whole entry, species assumed): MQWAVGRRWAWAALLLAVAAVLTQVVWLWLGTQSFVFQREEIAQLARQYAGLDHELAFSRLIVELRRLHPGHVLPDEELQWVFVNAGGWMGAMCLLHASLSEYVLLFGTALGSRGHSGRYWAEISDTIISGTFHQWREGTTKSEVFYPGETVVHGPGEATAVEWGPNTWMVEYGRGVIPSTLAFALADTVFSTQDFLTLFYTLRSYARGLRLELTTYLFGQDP

## NCCc1ccccc1 [phenethylamine]
[1]
  Kd: 97.4 µM
[2]
  Kd: 7.31 µM

## CC1CN(CCCc2ccc(N=[N+]=[N-])c(I)c2)CC(C)O1 (stereo not shown) [[^125I]IAF, 1-N-(2′,6′-dimethyl-morpholino)-3-(4-azido-3-[^125I]iodo-phenyl) propane]
[3]
  Kd: 0.194 µM
[4]
  Kd: 2.78 µM

## CN[C@@H](C)Cc1ccccc1 [methamphetamine, reference compound]
[5]; 3 mg/kg, ip, n = 6
  hypermobility in open-field assay (in words): induced hypermobility
[6]
  hypermobility in open-field assay (in words): induced hypermobility

## NCCc1c[nH]c2ccccc12 [tryptamine]
[7]; 10 μM
  protection of [125I]IAF sigma-2 receptor photolabeling: 47%
[7]; 50 μM
  protection of [125I]IAF sigma-2 receptor photolabeling: 78%
[7]; 100 μM
  protection of [125I]IAF sigma-2 receptor photolabeling: 79%
[1]
  Kd: 431 µM
[2]
  Kd: 4.91 µM
[8]
  protection against sigma-1 receptor [125I]-IACoc photolabeling (in words): protected minimally

## CNCCc1ccc(O)cc1 [N-methyltyramine]
[2]; read-out: sigma-2 receptor Kd
  Kd: 6.61 µM

## COC(=O)C1C(OC(=O)c2ccc(N=[N+]=[N-])c(I)c2)CC2CCC1N2C (stereo not shown) [[^125I]-IACoc, 3-[^125I]iodo-4-azidococaine]
[3]
  Kd: 0.000126 µM

## CC(C)=CCN1CC[C@]2(C)c3cc(O)ccc3C[C@H]1[C@H]2C [(+)-pentazocine, reference compound]
[9]; 10 μM, [125I]-IACoc or [125I]IAF
  protection of sigma-1 receptor photolabeling (in words): protected

## NCCc1ccc(O)cc1 [tyramine]
[1]
  Kd: > 30000 µM

## CN(C)CCc1c[nH]c2ccccc12 [DMT, N,N-dimethyltryptamine]
[10]
  inhibition at 100 µM: 29 ± 3%
[5]; 2 mg/kg ip, 2 hours after pargyline (75 mg/kg, ip), n = 12
  distance traveled in open-field assay (hypermobility): 7025 ± 524.1 cm
[9]; 10 μM
  protection of [125I]IAF photolabeling of the sigma-1 receptor: 31%
[9]; 50 μM
  protection of [125I]IAF photolabeling of the sigma-1 receptor: 43%
[9]; 100 μM
  protection of [125I]IAF photolabeling of the sigma-1 receptor: 69%
[11]
  reduction of INa: 7 ± 2%
[12]
  inhibition of INa: 22 ± 4%
[13]
  inhibition of INa: 62 ± 3%
[8]; 50 μM
  protection of [125I]-IACoc photolabeling of the 26-kD sigma-1 receptor: 61%
[8]; 100 μM
  protection of [125I]-IACoc photolabeling of the 26-kD sigma-1 receptor: ~100%

## CNCCc1c[nH]c2ccccc12 [N-methyltryptamine]
[8]
  protection against sigma-1 receptor [125I]-IACoc photolabeling (in words): protected minimally

## O=C(CCCN1CCC(O)(c2ccc(Cl)cc2)CC1)c1ccc(F)cc1 [haloperidol, reference compound]
[7]; 10 μM, [125I]IAF
  protection of sigma-2 receptor photolabeling (in words): protected
